Results on 13 compounds are retold here after ChEMBL document CHEMBL1123429, “Influence of alkyl chain ramification on estradiol receptor binding affinity and intrinsic activity of 1,2-dialkylated 1,2-bis(4- or 3-hydroxyphenyl)ethane estrogens and antiestrogens” (J Med Chem, 1986).

For test [1], the target named is Estrogen receptor (Bos taurus) (UniProt Q9XSB5+P49884). Description: Relative binding affinity (RBA) for calf uterine estrogen receptor. In kind it is protein assay. The procedure, abridged: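 Displacement of [³H]estradiol from calf uterine cytosol; incubated 16 h at 4 °C. Dextran-coated charcoal stops incubation; after centrifugation, supernatant radioactivity counted. Six competitor concentrations spanning 50% competition; % bound vs log concentration plotted to obtain concentrations halving binding for unlabeled estradiol and test compound, giving RBA. Mean of four determinations.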

Test [2] concerns the target T1, Estrogen receptor (Mus musculus) (UniProt O08537+P19785). Description: Inhibition of estrone-stimulated uterine growth in immature mice at 10 ug. In kind it is functional. The essentials: (§1)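 Immature female NMRI mice, 20 days old (15.0 ± 2.5 g), randomized into groups of 10. Compound in olive oil (0.1 mL) injected sc daily for 3 days together with estrone; uteri removed 24 h after the last injection, fixed in Bouin's solution, washed, dried and weighed. Effect expressed as uterus dry weight (mg)/body weight (g) × 100; inhibition of estrone-stimulated growth.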

The target of test [3] is T1, Estrogen receptor (Mus musculus). The test can be described thus: Inhibition of estrone-stimulated uterine growth in immature mice at 300 ug. In kind it is functional. The procedure, abridged: as §1
The target is the same in test [4]. Description: Anti-uterotrophic effect in mice at 10 ug. In kind it is functional. The procedure, abridged:
as §1

Test [5] has the same target. The test can be described thus: Inhibition of estrone-stimulated uterine growth in immature mice at 100 ug. In kind it is functional. The procedure, abridged: as §1
Test [6] shares this target. Description: Anti-uterotrophic effect in mice at 0 ug. In kind it is functional. The procedure, abridged:
as §1

The target is the same in test [7]. Description: Anti-uterotrophic effect in mice at 300 ug. In kind it is functional. The essentials: as §1
Test [8] has the same target. Description: Anti-uterotrophic effect in mice at 100 ug. In kind it is functional. The procedure, abridged:
as §1

Test [9] has the same target. The test can be described thus: Anti-uterotrophic effect in mice at 30 ug. In kind it is functional. The procedure, abridged: as §1
The target is the same in test [10]. Description: Inhibition of estrone-stimulated uterine growth in immature mice at 30 ug. In kind it is functional. The essentials:
as §1

Test [11] has the same target.
For test [12] the target is unchanged. Description: Inhibition of estrone-stimulated uterine growth in immature mice at 3 ug. In kind it is functional. The procedure, abridged:
as §1

Test [13] has the same target. Description: Anti-uterotrophic effect in mice at 3 ug. In kind it is functional. The essentials: as §1

T1 sequence (O08537 whole entry, looked up): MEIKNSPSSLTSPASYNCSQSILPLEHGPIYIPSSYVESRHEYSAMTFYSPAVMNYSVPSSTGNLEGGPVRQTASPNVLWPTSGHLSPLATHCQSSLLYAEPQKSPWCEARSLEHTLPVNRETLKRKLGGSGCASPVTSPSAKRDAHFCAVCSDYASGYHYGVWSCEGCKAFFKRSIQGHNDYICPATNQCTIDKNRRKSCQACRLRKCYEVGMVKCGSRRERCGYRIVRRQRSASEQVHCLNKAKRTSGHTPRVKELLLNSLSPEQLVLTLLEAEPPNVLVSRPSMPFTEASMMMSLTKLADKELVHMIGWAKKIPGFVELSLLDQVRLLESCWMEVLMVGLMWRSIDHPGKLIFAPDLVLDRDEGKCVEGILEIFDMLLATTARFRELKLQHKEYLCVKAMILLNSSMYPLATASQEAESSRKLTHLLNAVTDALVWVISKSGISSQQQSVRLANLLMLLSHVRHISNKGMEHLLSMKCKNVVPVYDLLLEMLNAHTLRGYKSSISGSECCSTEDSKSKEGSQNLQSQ
T1 sequence (P19785 whole entry, looked up): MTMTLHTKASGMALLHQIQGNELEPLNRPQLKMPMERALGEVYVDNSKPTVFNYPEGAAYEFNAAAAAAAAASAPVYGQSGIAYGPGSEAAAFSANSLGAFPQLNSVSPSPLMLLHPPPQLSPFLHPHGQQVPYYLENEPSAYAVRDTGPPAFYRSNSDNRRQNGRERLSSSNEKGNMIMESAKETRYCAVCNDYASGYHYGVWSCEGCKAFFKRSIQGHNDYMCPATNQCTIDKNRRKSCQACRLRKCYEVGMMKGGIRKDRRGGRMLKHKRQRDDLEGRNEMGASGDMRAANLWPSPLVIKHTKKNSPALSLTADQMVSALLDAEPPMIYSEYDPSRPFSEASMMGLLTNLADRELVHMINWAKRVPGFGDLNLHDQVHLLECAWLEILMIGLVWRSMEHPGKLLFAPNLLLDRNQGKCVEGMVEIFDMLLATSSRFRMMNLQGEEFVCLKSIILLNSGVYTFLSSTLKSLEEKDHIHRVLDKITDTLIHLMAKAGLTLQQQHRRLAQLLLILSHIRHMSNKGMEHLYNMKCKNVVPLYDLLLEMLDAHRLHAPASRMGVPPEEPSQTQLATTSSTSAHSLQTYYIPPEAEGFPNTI

In [1], `CC(C)[C@@H](c1ccc(O)cc1)[C@@H](c1ccc(O)cc1)C(C)C` displayed a relative binding affinity (RBA) of 30.

`CC[C@H](c1ccc(O)cc1)[C@@H](CC)c1ccc(O)cc1`: in test [1], the relative binding affinity (RBA) is 25.

Take `CCC[C@H](c1cccc(O)c1)[C@@H](CCC)c1cccc(O)c1`: the inhibition in [2] was found to be 14%; in test [3], 42%; in [3] (in the assay text read “30 ug” for “300 ug”), 18%; in [5], 37%. Besides, the Effect in test [4] was 42.1; in [6], 14.5; in test [7], 33; in test [8], 34.7; in test [9] it was 40.8. The compound also registered a relative binding affinity (RBA) in test [1] of 4.

On to `CC(C)CC(c1cccc(O)c1)[C@H](CC(C)C)c1cccc(O)c1` (single isomer, unassigned), for which the inhibition in test [3] was 26%; in test [8], 27%; in test [10], 19%. For the same compound, the Effect came out at 14.5 in [6], 38.2 in test [7], 37.9 in test [8] and 40.3 in [9]. The relative binding affinity (RBA) in [1] was determined as 0.5.

As for `CC(C)(C)[C@H](c1ccc(O)cc1)[C@H](c1ccc(O)cc1)C(C)(C)C`, the relative binding affinity (RBA) in [1] was 1.5.

As to `CC(C)(C)[C@H](c1cccc(O)c1)[C@H](c1cccc(O)c1)C(C)(C)C`, the relative binding affinity (RBA) in [1] was determined as 0.7.

In [11], `C[C@]12CC[C@@H]3c4ccc(O)cc4CC[C@H]3[C@@H]1CCC2=O` had an Effect of 46.5.

Take `CC[C@H](c1cccc(O)c1)[C@@H](CC)c1cccc(O)c1`: the inhibition was determined as 39% in [2], 20% in test [12], 43% in test [8] and 51% in test [10]. In addition, the Effect in [4] worked out at 34.1; in test [6] it was 14.5; in test [13], 40.1; in [8] it was 32.7; in [9], 30.2. Further, the relative binding affinity (RBA) in [1] was 11.

`CCC[C@H](c1ccc(O)cc1)[C@@H](CCC)c1ccc(O)cc1` gave a relative binding affinity (RBA) in [1] of 8.

As for `CCC(C)[C@@H](c1ccc(O)cc1)[C@@H](c1ccc(O)cc1)C(C)CC` (stereo partly drawn), the relative binding affinity (RBA) in test [1] was determined as 5.

For the compound `CC(C)[C@@H](c1cccc(O)c1)[C@@H](c1cccc(O)c1)C(C)C`, in test [1], the relative binding affinity (RBA) is 15.

In [1], `CCC(C)[C@@H](c1cccc(O)c1)[C@@H](c1cccc(O)c1)C(C)CC` (stereo partly drawn) gave a relative binding affinity (RBA) of 3.

As to `CC(C)C[C@H](c1ccc(O)cc1)[C@@H](CC(C)C)c1ccc(O)cc1`, the relative binding affinity (RBA) in [1] worked out at 1.5.
